{"data": "Published values pooled from the literature", "note": "Compare with care: the assays were run in different laboratories."}
{"Compound": "Cc1nn(C)cc1-c1nc2c(N3CCN(Cc4ccc(Cl)cc4)CC3)c(Cl)cnc2[nH]1", "target": "Bone morphogenetic protein receptor type-1B (BMPR1B, Homo sapiens, UniProt O00238)", "read-out": "binding", "method": "competition with immobilised ligand", "concentration": "1 µM", "endpoint": "remaining binding", "value": "100%"}
{"Compound": "Nc1ncc(-c2nc(N3CCOCC3)nc(N3CCOCC3)n2)c(C(F)F)n1", "target": "Serine/threonine-protein kinase tousled-like 2 (TLK2, Homo sapiens, UniProt Q86UE8)", "read-out": "binding", "method": "competition with immobilised ligand", "concentration": "10 µM", "endpoint": "remaining binding", "value": "100%"}
{"Compound": "CCOC(=O)c1ccc(OC(=O)CCCCCNC(=N)N)cc1", "target": "Ubiquitin carboxyl-terminal hydrolase 2 (USP2, Homo sapiens, UniProt O75604)", "read-out": "enzyme activity", "action": "inhibitor", "concentration": "10 µM", "endpoint": "inhibition", "value": "2%"}
{"Compound": "COc1ncccc1-c1cnn2ccc(N3CCN(C(=O)OC(C)C)CC3)nc12", "target": "Cyclin-dependent kinase-like 2 (CDKL2, Homo sapiens, UniProt Q92772)", "read-out": "binding", "method": "competition with immobilised ligand", "concentration": "1 µM", "endpoint": "remaining binding", "value": "53%"}
{"Compound": "O=C1CC(c2c(O)cccc2O)Oc2cc(O)cc(O)c21 (centres unmarked)", "target": "Replicase polyprotein 1ab, main protease (rep, Severe acute respiratory syndrome coronavirus 2, UniProt P0DTD1)", "read-out": "enzyme activity", "action": "inhibitor", "concentration": "20 µM", "endpoint": "inhibition", "value": "26.5%"}
{"Compound": "Oc1cc(Br)cc(Br)c1Oc1ccc(Br)cc1Br", "target": "Sulfotransferase 1B1 (SULT1B1, Homo sapiens, UniProt O43704)", "read-out": "enzyme activity", "action": "substrate", "endpoint": "Km", "value": "26.7 µM"}
{"Compound": "CC(C)C[C@H](NC(=O)[C@H]1O[C@@H]1C(=O)O)C(=O)NCCCCN=C(N)N", "target": "Cathepsin S (CTSS, Homo sapiens, UniProt P25774)", "read-out": "enzyme activity", "action": "inhibitor", "concentration": "0.5 µM", "endpoint": "inhibition", "value": "97%"}
{"Compound": "CCN(CC)CCCC[C@H](NC(=O)[C@H](CC(C)C)NC(=O)[C@H](C)NC(=O)[C@H](Cc1ccccc1)NC(=O)c1ccc(C(C)(C)C)cc1)C(=O)N[C@@H](CO)C(=O)OC", "target": "Kappa-type opioid receptor (Oprk1, Rattus norvegicus, UniProt P34975)", "read-out": "ligand displacement", "method": "radioligand", "concentration": "10 µM", "endpoint": "remaining binding", "value": "9.5%"}
